In ChEMBL document CHEMBL1145037, “Structural properties of dibenzosuberanylpiperazine derivatives for efficient reversal of chloroquine resistance in Plasmodium chabaudi” (2003):

Legend:
[1] = Antimalarial activity was determined in female mice (Mus musculus) after intraperitoneal administration of 50 mg; format: functional, Plasmodium chabaudi
Procedure, shortened: (§1)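 4- to 5-week-old female ICR (CD-1) mice infected iv with 5×10^6 parasitized RBC of CQ-resistant 3CQ line of P. chabaudi AS, thawed from cryopreserved stock. Compound dissolved in DMSO, diluted with saline to 10% (w/v) DMSO, given ip 2 h post-infection and daily for 3 more days (four injections). Parasitemia (PRBC per 10 000 RBC, Giemsa thin films) read daily for 5 days; two mice per compound, three or five for some.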

[2] = chloroquine-resistant reversal activity was determined in female mice (Mus musculus) after intraperitoneal administration of 50 mg; format: functional, Plasmodium chabaudi
Procedure, shortened: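 Female ICR CD-1 mice, 4–5 weeks old, given 5×10^6 P. chabaudi AS 3CQ (CQ-resistant) line PRBC iv (thawed from cryopreserved blood). 2 h later, test compound (in DMSO diluted with saline to 10% DMSO) ip plus chloroquine 3 or 4 mg/kg ip, repeated daily for 4 total injections. Controls: DMSO, CQ alone, compound alone. Parasitemia per 10 000 RBC on Giemsa smears daily for 5 days.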

Mus musculus [3] = assay: Chloroquine resistant reversal activity was determined in female mice after intraperitoneal administration of 50 mg and 4 mg of chloroquine; format: functional
Procedure, shortened: (§2)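 Female ICR (CD-1) mice, 4-5 weeks old, infected iv with 5×10^6 PRBC of CQ-resistant 3CQ line of P. chabaudi AS (cryopreserved stock). 2 h later, test compound (in DMSO diluted with saline to 10% w/v DMSO) given ip, followed by ip CQ; repeated for 3 more days (four injections). Groups: DMSO, CQ alone, compound alone, combination. Parasitemia from Giemsa thin films, daily days 0-4.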

Mus musculus [4] = assay: Chloroquine resistant reversal activity was determined on day 1 in female mice after intraperitoneal administration of 15 mg and 4 mg of chloroquine; format: functional; procedure, shortened: as §2
Mus musculus [5] = assay: Chloroquine resistant reversal activity was determined on day 3 in female mice after intraperitoneal administration of 5 mg and 4 mg of chloroquine; format: functional; procedure, shortened: as §2
Mus musculus [6] = assay: Chloroquine resistant reversal activity was determined on day 0 in female mice after intraperitoneal administration of 10 mg and 4 mg of chloroquine; format: functional; procedure, shortened: as §2
Mus musculus [7] = assay: Chloroquine resistant reversal activity was determined on day 4 in female mice after intraperitoneal administration of 10 mg and 4 mg of chloroquine; format: functional; procedure, shortened: as §2
Mus musculus [8] = assay: Chloroquine resistant reversal activity was determined on day 4 in female mice after intraperitoneal administration of 15 mg and 4 mg of chloroquine; format: functional; procedure, shortened: as §2
Mus musculus [9] = assay: Chloroquine resistant reversal activity was determined on day 4 in female mice after intraperitoneal administration of 5 mg and 4 mg of chloroquine; format: functional; procedure, shortened: as §2
Mus musculus [10] = assay: Chloroquine resistant reversal activity was determined on day 2 in female mice after intraperitoneal administration of 10 mg and 4 mg of chloroquine; format: functional; procedure, shortened: as §2
Mus musculus [11] = assay: Chloroquine resistant reversal activity was determined on day 3 in female mice after intraperitoneal administration of 10 mg and 4 mg of chloroquine; format: functional; procedure, shortened: as §2
Mus musculus [12] = assay: Chloroquine resistant reversal activity was determined on day 0 in female mice after intraperitoneal administration of 15 mg and 4 mg of chloroquine; format: functional; procedure, shortened: as §2
Mus musculus [13] = assay: Chloroquine resistant reversal activity was determined on day 1 in female mice after intraperitoneal administration of 5 mg and 4 mg of chloroquine; format: functional; procedure, shortened: as §2
Mus musculus [14] = assay: Chloroquine resistant reversal activity was determined on day 0 in female mice after intraperitoneal administration of 5 mg and 4 mg of chloroquine; format: functional; procedure, shortened: as §2
Mus musculus [15] = assay: Chloroquine resistant reversal activity was determined on day 3 in female mice after intraperitoneal administration of 15 mg and 4 mg of chloroquine; format: functional; procedure, shortened: as §2
Mus musculus [16] = assay: Chloroquine resistant reversal activity was determined on day 2 in female mice after intraperitoneal administration of 15 mg and 4 mg of chloroquine; format: functional; procedure, shortened: as §2
Mus musculus [17] = assay: Chloroquine resistant reversal activity was determined on day 2 in female mice after intraperitoneal administration of 5 mg and 4 mg of chloroquine; format: functional; procedure, shortened: as §2
Mus musculus [18] = assay: Chloroquine resistant reversal activity was determined on day 1 in female mice after intraperitoneal administration of 10 mg and 4 mg of chloroquine; format: functional; procedure, shortened: as §2
Mus musculus [19] = assay: Chloroquine resistant reversal activity was determined in female mice after intraperitoneal administration of 15 mg and 4 mg of chloroquine; format: functional; procedure, shortened: as §2
Mus musculus [20] = assay: Antimalarial activity was determined in female mice after intraperitoneal administration of 15 mg of the compound; format: functional; procedure, shortened: as §1
Mus musculus [21] = assay: Chloroquine resistant reversal activity was determined on day 0 in female mice after intraperitoneal administration of 40 mg and 4 mg of chloroquine; format: functional; procedure, shortened: as §2
Mus musculus [22] = assay: Chloroquine resistant reversal activity was determined on day 2 in female mice after intraperitoneal administration of 50 mg and 4 mg of chloroquine; format: functional; procedure, shortened: as §2
Mus musculus [23] = assay: Chloroquine resistant reversal activity was determined on day 0 in female mice after intraperitoneal administration of 50 mg and 4 mg of chloroquine; format: functional; procedure, shortened: as §2
Mus musculus [24] = assay: Chloroquine resistant reversal activity was determined on day 1 in female mice after intraperitoneal administration of 50 mg and 4 mg of chloroquine; format: functional; procedure, shortened: as §2
Mus musculus [25] = assay: Chloroquine resistant reversal activity was determined on day 2 in female mice after intraperitoneal administration of 30 mg and 4 mg of chloroquine; format: functional; procedure, shortened: as §2
Mus musculus [26] = assay: Chloroquine resistant reversal activity was determined on day 1 in female mice after intraperitoneal administration of 30 mg and 4 mg of chloroquine; format: functional; procedure, shortened: as §2
Mus musculus [27] = assay: Chloroquine resistant reversal activity was determined on day 4 in female mice after intraperitoneal administration of 50 mg and 4 mg of chloroquine; format: functional; procedure, shortened: as §2
Mus musculus [28] = assay: Chloroquine resistant reversal activity was determined on day 3 in female mice after intraperitoneal administration of 40 mg and 4 mg of chloroquine; format: functional; procedure, shortened: as §2
Mus musculus [29] = assay: Chloroquine resistant reversal activity was determined on day 2 in female mice after intraperitoneal administration of 40 mg and 4 mg of chloroquine; format: functional; procedure, shortened: as §2
Mus musculus [30] = assay: Chloroquine resistant reversal activity was determined on day 4 in female mice after intraperitoneal administration of 30 mg and 4 mg of chloroquine; format: functional; procedure, shortened: as §2
Mus musculus [31] = assay: Chloroquine resistant reversal activity was determined on day 3 in female mice after intraperitoneal administration of 50 mg and 4 mg of chloroquine; format: functional; procedure, shortened: as §2
Mus musculus [32] = assay: Chloroquine resistant reversal activity was determined on day 3 in female mice after intraperitoneal administration of 30 mg and 4 mg of chloroquine; format: functional; procedure, shortened: as §2
Mus musculus [33] = assay: Chloroquine resistant reversal activity was determined on day 4 in female mice after intraperitoneal administration of 40 mg and 4 mg of chloroquine; format: functional; procedure, shortened: as §2
Mus musculus [34] = assay: Chloroquine resistant reversal activity was determined on day 0 in female mice after intraperitoneal administration of 30 mg and 4 mg of chloroquine; format: functional; procedure, shortened: as §2
Mus musculus [35] = assay: Chloroquine resistant reversal activity was determined on day 1 in female mice after intraperitoneal administration of 40 mg and 4 mg of chloroquine; format: functional; procedure, shortened: as §2
Mus musculus [36] = assay: Chloroquine resistant reversal activity was determined in female mice after intraperitoneal administration of 50 mg and 3 mg of chloroquine; format: functional; procedure, shortened: as §2

Structure (SMILES): CCCCCCCCCCCCCCC(O)CN1CCN(C2c3ccccc3CCc3ccccc32)CC1 (stereo unspecified)
- Antimalarial activity [1]: 122%
- Reversal activity [2]: 110%

Structure (SMILES): C=CCCC(O)CN1CCN(C2c3ccccc3CCc3ccccc32)CC1 (stereo unspecified)
- Antimalarial activity [1]: 101%
- Reversal activity [2]: 0%

Structure (SMILES): CCC(O)CN1CCN(C2c3ccccc3CCc3ccccc32)CC1 (stereo unspecified)
- Reversal activity (Mus musculus [3]): 0%
- Antimalarial activity [1]: 99%

Structure (SMILES): C=CC(C)N1CCN(C2c3ccccc3CCc3ccccc32)CC1 (stereo unspecified)
- Reversal activity (Mus musculus [3]): 0%
- Antimalarial activity [1]: 22%

Structure (SMILES): Cl.c1ccc2c(c1)CCc1ccccc1C2N1CCNCC1
- Reversal activity (Mus musculus [3]): 2%
- Antimalarial activity [1]: 68%

Structure (SMILES): Cl.c1ccc2c(c1)CCc1ccccc1C2N1CCN(C2c3ccccc3CCc3ccccc32)CC1
- Antimalarial activity [1]: 108%
- Reversal activity [2]: 81%

Structure (SMILES): CCCCCCC(O)CN1CCN(C2c3ccccc3CCc3ccccc32)CC1 (stereo unspecified)
- Antimalarial activity [1]: 92%
- Reversal activity [2]: 102%

Structure (SMILES): C=CC(CO)N1CCN(C2c3ccccc3CCc3ccccc32)CC1 (stereo unspecified)
- Reversal activity (Mus musculus [4]): 37%
- Reversal activity (Mus musculus [5]): 33%
- Reversal activity (Mus musculus [6]): 0%
- Reversal activity (Mus musculus [7]): 8.6%
- Reversal activity (Mus musculus [8]): 2.6%
- Reversal activity (Mus musculus [9]): 17%
- Reversal activity (Mus musculus [10]): 37%
- Reversal activity (Mus musculus [11]): 23%
- Reversal activity (Mus musculus [12]): 0%
- Reversal activity (Mus musculus [13]): 69%
- Reversal activity (Mus musculus [14]): 0%
- Reversal activity (Mus musculus [15]): 4%
- Reversal activity (Mus musculus [16]): 13%
- Reversal activity (Mus musculus [17]): 35%
- Reversal activity (Mus musculus [18]): 59%
- Reversal activity (Mus musculus [19]): 2.6%
- Antimalarial activity (Mus musculus [20]): 103%

Structure (SMILES): CC(=O)OCC#CCN1CCN(C2c3ccccc3CCc3ccccc32)CC1
- Reversal activity (Mus musculus [3]): 0%
- Antimalarial activity [1]: 116%

Structure (SMILES): OC(COc1ccccc1)CN1CCN(C2c3ccccc3CCc3ccccc32)CC1 (stereo unspecified)
- Antimalarial activity [1]: 136%
- Reversal activity [2]: 113%

Structure (SMILES): CCCCCCCCCCCCCCCCC(O)CN1CCN(C2c3ccccc3CCc3ccccc32)CC1 (stereo unspecified)
- Antimalarial activity [1]: 67%
- Reversal activity [2]: 68%

Structure (SMILES): OCC#CCN1CCN(C2c3ccccc3CCc3ccccc32)CC1
- Reversal activity (Mus musculus [3]): 0%
- Antimalarial activity [1]: 121%

Structure (SMILES): C=CC(O)CN1CCN(C2c3ccccc3CCc3ccccc32)CC1 (stereo unspecified)
- Reversal activity (Mus musculus [4]): 49%
- Reversal activity (Mus musculus [21]): 0%
- Reversal activity (Mus musculus [22]): 6.2%
- Reversal activity (Mus musculus [5]): 12%
- Reversal activity (Mus musculus [23]): 0%
- Reversal activity (Mus musculus [6]): 0%
- Reversal activity (Mus musculus [7]): 6%
- Reversal activity (Mus musculus [8]): 5.4%
- Reversal activity (Mus musculus [24]): 42%
- Reversal activity (Mus musculus [3]): 0%
- Reversal activity (Mus musculus [25]): 38%
- Reversal activity (Mus musculus [26]): 55%
- Reversal activity (Mus musculus [27]): 0%
- Antimalarial activity [1]: 82%
- Reversal activity (Mus musculus [28]): 0%
- Reversal activity (Mus musculus [9]): 11%
- Reversal activity (Mus musculus [10]): 21%
- Reversal activity (Mus musculus [11]): 7.9%
- Reversal activity (Mus musculus [29]): 10%
- Reversal activity (Mus musculus [12]): 0%
- Reversal activity (Mus musculus [30]): 0%
- Reversal activity (Mus musculus [13]): 76%
- Reversal activity (Mus musculus [14]): 0%
- Reversal activity (Mus musculus [15]): 9.5%
- Reversal activity (Mus musculus [31]): 0%
- Reversal activity (Mus musculus [32]): 2.9%
- Reversal activity (Mus musculus [33]): 0%
- Reversal activity (Mus musculus [16]): 16%
- Reversal activity (Mus musculus [34]): 0%
- Reversal activity (Mus musculus [17]): 32%
- Reversal activity (Mus musculus [18]): 62%
- Reversal activity (Mus musculus [35]): 33%

Structure (SMILES): CCCCCCCCC(O)CN1CCN(C2c3ccccc3CCc3ccccc32)CC1 (stereo unspecified)
- Antimalarial activity [1]: 152%
- Reversal activity [2]: 84%

Structure (SMILES): C=CCCCCCCC(O)CN1CCN(C2c3ccccc3CCc3ccccc32)CC1 (stereo unspecified)
- Antimalarial activity [1]: 68%
- Reversal activity [2]: 6.8%

Structure (SMILES): COc1ccc(OCC(O)CN2CCN(C3c4ccccc4CCc4ccccc43)CC2)cc1 (stereo unspecified)
- Antimalarial activity [1]: 147%
- Reversal activity (Mus musculus [36]): 90%

Structure (SMILES): CCCCCCCCCCCCC(O)CN1CCN(C2c3ccccc3CCc3ccccc32)CC1 (stereo unspecified)
- Antimalarial activity [1]: 138%
- Reversal activity [2]: 64%

Structure (SMILES): C=CCCCCC(O)CN1CCN(C2c3ccccc3CCc3ccccc32)CC1 (stereo unspecified)
- Antimalarial activity [1]: 108%
- Reversal activity [2]: 8.9%
